{"source": "ChEMBL document CHEMBL1125548", "about": "“Synthesis and pharmacological studies of N-substituted 6-[(2-aminoethyl)amino]-1,3-dimethyl-2,4(1H,3H)-pyrimidinediones, novel class III antiarrhythmic agents” (1992)", "key": {"Canis familiaris [1]": {"tested_on": "Canis familiaris", "experiment": "The percentage change of the duration of action potential at 75% repolarization was measured before and after the administration at 3.0 ug/mL", "format": "functional, Canis lupus familiaris", "procedure,_shortened": "(§1)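 Canine right-ventricular Purkinje fibers (mongrel dogs 7–11 kg, thiopental-anesthetized) superfused with Tyrode's (pH 7.5, 36 °C, gassed 95% O2/5% CO2). Compounds diluted from 1 mM water stock and added cumulatively. Readings taken 20 min after solution exchange. Result given as percent change in action potential duration.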"}, "Canis familiaris [2]": {"tested_on": "Canis familiaris", "experiment": "Percentage change of the duration of action potential at 75% repolarization was measured before and after the administration at 10.0 ug/mL", "format": "functional, Canis lupus familiaris", "procedure,_shortened": "as §1"}, "Canis familiaris [3]": {"tested_on": "Canis familiaris", "experiment": "The percentage change in the effective refractory period was measured before and after the administration at 0.1 mg/kg", "format": "functional, Canis lupus familiaris", "conditions": "dose 1.0 mg/kg; in the assay text read “1.0 mg/kg” for “0.1 mg/kg”", "procedure,_shortened": "(§2)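 In vivo, mongrel dogs of either sex (7–13 kg), anesthetized with pentobarbital sodium 30 mg/kg iv. Left femoral artery cannulated for arterial pressure, femoral vein for drug dosing. Effective refractory period measured before and after administration.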"}, "Canis familiaris [4]": {"tested_on": "Canis familiaris", "experiment": "The percentage change of the duration of action potential at 75% repolarization was measured before and after the administration at 1.0 ug/mL", "format": "functional, Canis lupus familiaris", "procedure,_shortened": "as §1"}, "Canis familiaris [5]": {"tested_on": "Canis familiaris", "experiment": "Concentration required for 50% inhibition of tachycardia induced by isoproterenol (0.5ug/mL, iv) in anesthetized dog", "format": "functional", "conditions": "Canis lupus familiaris, read-out: ID50 (the source's name)"}, "Canis familiaris [6]": {"tested_on": "Canis familiaris", "experiment": "The prolongation effect of the atrial and ventricular effective refractory period was measured before and after the administration at 0.1 mg/kg", "format": "functional, Canis lupus familiaris, Cardiac atrium", "conditions": "dose 1.0 mg/kg; in the assay text read “1.0 mg/kg” for “0.1 mg/kg”", "procedure,_shortened": "as §2"}, "Canis familiaris [7]": {"tested_on": "Canis familiaris", "experiment": "The prolongation effect of the atrial and ventricular effective refractory period was measured before and after the administration at 0.3 mg/kg", "format": "functional, Canis lupus familiaris, Cardiac atrium", "procedure,_shortened": "as §2"}, "Canis familiaris [8]": {"tested_on": "Canis familiaris", "experiment": "The prolongation effect of the atrial and ventricular effective refractory period was measured before and after the administration at 3 mg/kg", "format": "functional, Canis lupus familiaris, Cardiac atrium", "procedure,_shortened": "as §2"}, "Canis familiaris [9]": {"tested_on": "Canis familiaris", "experiment": "The prolongation effect of the atrial and ventricular effective refractory period was measured before and after the administration at 0.3 mg/kg"}}, "data": [{"molecule": "Cl.Cl.Cn1c(N2CCN(CCCOc3ccc(N)cc3)CC2)cc(=O)n(C)c1=O", "values": [{"measurement": "APD75", "setting": "Canis familiaris [1]", "value": 4, "unit": "%"}]}, {"molecule": "Cl.Cn1c(N2CCN(CCCOc3ccccc3[N+](=O)[O-])CC2)cc(=O)n(C)c1=O", "values": [{"measurement": "APD75", "setting": "Canis familiaris [2]", "value": 39, "unit": "%"}, {"measurement": "APD75", "setting": "Canis familiaris [1]", "value": 18, "unit": "%"}, {"measurement": "ERP", "setting": "Canis familiaris [3]", "value": 6.8, "unit": "%"}]}, {"molecule": "Cn1c(NCCNCC(O)COc2ccccc2F)cc(=O)n(C)c1=O", "note": "(stereo not given)", "values": [{"measurement": "APD75", "setting": "Canis familiaris [4]", "value": 4.1, "unit": "%"}, {"measurement": "APD75", "setting": "Canis familiaris [2]", "value": 15.6, "unit": "%"}, {"measurement": "APD75", "setting": "Canis familiaris [1]", "value": 8.3, "unit": "%"}, {"measurement": "ED50", "setting": "Canis familiaris [5]", "value": 0.003, "unit": "mg/kg"}]}, {"molecule": "Cn1c(NCCNCCCOc2ccccc2)cc(=O)n(C)c1=O", "values": [{"measurement": "APD75", "setting": "Canis familiaris [4]", "value": 4, "unit": "%"}, {"measurement": "APD75", "setting": "Canis familiaris [1]", "value": 11.9, "unit": "%"}, {"measurement": "ED50", "setting": "Canis familiaris [5]", "value": 0.1, "unit": "mg/kg"}]}, {"molecule": "CO.Cl.Cn1c(N2CCN(CCCOc3cccc([N+](=O)[O-])c3)CC2)cc(=O)n(C)c1=O", "values": [{"measurement": "APD75", "setting": "Canis familiaris [4]", "value": 15, "unit": "%"}, {"measurement": "APD75", "setting": "Canis familiaris [1]", "value": 34, "unit": "%"}, {"measurement": "ERP", "setting": "Canis familiaris [6]", "value": 7, "unit": "%"}]}, {"molecule": "Cl.Cn1c(N2CCN(CCCOc3ccc(F)cc3)CC2)cc(=O)n(C)c1=O", "values": [{"measurement": "APD75", "setting": "Canis familiaris [4]", "value": 9, "unit": "%"}, {"measurement": "APD75", "setting": "Canis familiaris [1]", "value": 13, "unit": "%"}, {"measurement": "ERP", "setting": "Canis familiaris [6]", "value": 5.9, "unit": "%"}, {"measurement": "ERP", "setting": "Canis familiaris [7]", "value": 5.9, "unit": "%"}, {"measurement": "ERP", "setting": "Canis familiaris [8]", "value": 11.8, "unit": "%"}]}, {"molecule": "CNS(=O)(=O)c1ccc(OCCCN2CCN(c3cc(=O)n(C)c(=O)n3C)CC2)cc1.Cl", "values": [{"measurement": "APD75", "setting": "Canis familiaris [1]", "value": 0, "unit": "%"}]}, {"molecule": "Cn1c(N2CCN(CCCc3ccc([N+](=O)[O-])cc3)CC2)cc(=O)n(C)c1=O.O=C(O)C(=O)O", "values": [{"measurement": "APD75", "setting": "Canis familiaris [4]", "value": 17, "unit": "%"}, {"measurement": "APD75", "setting": "Canis familiaris [2]", "value": 31, "unit": "%"}, {"measurement": "APD75", "setting": "Canis familiaris [1]", "value": 22, "unit": "%"}, {"measurement": "ERP", "setting": "Canis familiaris [9]", "value": 14.3, "unit": "%"}]}, {"molecule": "Cl.Cl.Cn1c(N2CCN(CCCOc3ccc([N+](=O)[O-])cc3)CC2)cc(=O)n(C)c1=O", "values": [{"measurement": "APD75", "setting": "Canis familiaris [4]", "value": 17, "unit": "%"}, {"measurement": "APD75", "setting": "Canis familiaris [2]", "value": 30, "unit": "%"}, {"measurement": "APD75", "setting": "Canis familiaris [1]", "value": 22, "unit": "%"}, {"measurement": "ERP", "setting": "Canis familiaris [3]", "value": 15.8, "unit": "%"}]}, {"molecule": "CCN(CCCc1ccc([N+](=O)[O-])cc1)CCNc1cc(=O)n(C)c(=O)n1C.Cl", "values": [{"measurement": "APD75", "setting": "Canis familiaris [4]", "value": 11, "unit": "%"}, {"measurement": "APD75", "setting": "Canis familiaris [1]", "value": 16, "unit": "%"}]}, {"molecule": "CCO.Cn1c(NCCNCC(O)COc2ccccc2)cc(=O)n(C)c1=O", "note": "(stereo not given)", "values": [{"measurement": "APD75", "setting": "Canis familiaris [2]", "value": 10.1, "unit": "%"}, {"measurement": "APD75", "setting": "Canis familiaris [1]", "value": 6.9, "unit": "%"}, {"measurement": "ED50", "setting": "Canis familiaris [5]", "value": 0.01, "unit": "mg/kg"}]}, {"molecule": "Cl.Cn1c(N2CCN(CCCOc3ccccc3Cl)CC2)cc(=O)n(C)c1=O", "values": [{"measurement": "APD75", "setting": "Canis familiaris [2]", "value": 7, "unit": "%"}, {"measurement": "APD75", "setting": "Canis familiaris [1]", "value": 0, "unit": "%"}]}, {"molecule": "Cl.Cl.Cn1c(N2CCN(CC(O)COc3ccccc3)CC2)cc(=O)n(C)c1=O", "note": "(stereo not given)", "values": [{"measurement": "APD75", "setting": "Canis familiaris [4]", "value": 3.5, "unit": "%"}, {"measurement": "APD75", "setting": "Canis familiaris [1]", "value": 13.7, "unit": "%"}, {"measurement": "ED50", "setting": "Canis familiaris [5]", "value": "> 5", "unit": "mg/kg"}]}, {"molecule": "Cl.Cn1c(N2CCN(CCCOc3cccc(Cl)c3)CC2)cc(=O)n(C)c1=O", "values": [{"measurement": "APD75", "setting": "Canis familiaris [2]", "value": 7, "unit": "%"}, {"measurement": "APD75", "setting": "Canis familiaris [1]", "value": 6, "unit": "%"}]}]}
